Measurements published in ChEMBL document CHEMBL1126905, “Inhibitors of cholesterol biosynthesis. 2. 3,5-Dihydroxy-7-(N-pyrrolyl)-6-heptenoates, a novel series of HMG-CoA reductase inhibitors” (J Med Chem, 1993).

Columns and labels:
[1] = biological target: T1, 3-hydroxy-3-methylglutaryl-coenzyme A reductase (Rattus norvegicus, UniProt P51639); experiment: Inhibition of rat liver microsomal HMG-CoA reductase
T1 sequence (P51639 whole entry): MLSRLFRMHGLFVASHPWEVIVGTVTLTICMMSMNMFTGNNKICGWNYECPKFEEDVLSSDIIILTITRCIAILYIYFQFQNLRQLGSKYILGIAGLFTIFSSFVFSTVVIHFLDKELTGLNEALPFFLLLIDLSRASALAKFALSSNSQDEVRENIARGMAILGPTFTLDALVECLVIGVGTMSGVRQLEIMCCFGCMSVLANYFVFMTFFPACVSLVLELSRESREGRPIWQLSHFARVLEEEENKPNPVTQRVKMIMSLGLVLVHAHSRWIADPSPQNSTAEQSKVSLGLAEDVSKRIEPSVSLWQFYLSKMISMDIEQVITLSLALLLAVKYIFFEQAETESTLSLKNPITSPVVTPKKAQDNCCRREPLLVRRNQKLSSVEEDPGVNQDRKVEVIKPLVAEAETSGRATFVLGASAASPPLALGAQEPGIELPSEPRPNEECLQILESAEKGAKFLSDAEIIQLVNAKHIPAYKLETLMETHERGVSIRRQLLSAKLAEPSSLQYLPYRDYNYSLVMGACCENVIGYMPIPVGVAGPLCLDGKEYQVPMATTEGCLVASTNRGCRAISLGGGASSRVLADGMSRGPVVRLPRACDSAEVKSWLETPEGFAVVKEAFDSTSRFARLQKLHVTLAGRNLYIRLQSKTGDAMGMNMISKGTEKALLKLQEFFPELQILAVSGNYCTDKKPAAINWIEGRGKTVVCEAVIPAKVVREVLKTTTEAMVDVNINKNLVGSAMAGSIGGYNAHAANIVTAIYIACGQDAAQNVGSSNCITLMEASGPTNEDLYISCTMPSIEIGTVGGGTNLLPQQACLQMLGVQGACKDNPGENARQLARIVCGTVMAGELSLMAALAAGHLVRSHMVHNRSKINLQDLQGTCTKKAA
Method in brief: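 Test agents run as sodium salts of the dihydroxy carboxylic acids, against rat liver microsomal enzyme. Five dose levels per inhibitor, at least in duplicate, on at least two separate occasions. IC50 given as the mean, with pravastatin sodium salt as reference.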

[2] = Lipophilicity was determined; assay type: physicochemical; details: octanol/water

| Structure (SMILES) | IC50 [1] | logD [2] |
| --- | --- | --- |
| COC(=O)C[C@H](O)C[C@H](O)/C=C/n1c(C(C)C)cc(-c2cccc(Br)c2)c1-c1ccc(F)cc1 | 0.5 nM | 2.8 |
| COC(=O)C[C@H](O)C[C@H](O)/C=C/n1c(C(C)C)cc(-c2cccc(Cl)c2)c1-c1ccc(F)cc1 | 2 nM | 2.57 |
| COC(=O)C[C@H](O)C[C@H](O)/C=C/n1c(C(C)C)cc(-c2ccccc2)c1-c1ccc(F)cc1 | 2 nM |  |
| COC(=O)C[C@H](O)C[C@H](O)CCn1c(C(C)C)cc(-c2ccc(F)cc2)c1-c1ccc(F)cc1 | 105 nM |  |
| COC(=O)C[C@H](O)C[C@H](O)/C=C/n1c(C(C)C)cc(-c2ccccn2)c1-c1ccc(F)cc1 | 2 nM |  |
| COC(=O)C[C@H](O)C[C@H](O)/C=C/n1c(C(C)C)cc(-c2ccc(F)cc2)c1-c1cccc(Br)c1 | 69 nM |  |
| COC(=O)C[C@H](O)C[C@H](O)/C=C/n1c(C(C)C)cc(-c2ccc(F)cc2)c1-c1ccccc1 | 25 nM |  |
| COC(=O)C[C@H](O)C[C@H](O)/C=C/n1c(C(C)C)cc(-c2ccc(F)cc2)c1-c1ccc(F)cc1 | 2 nM | 2.1 |
| COC(=O)C[C@H](O)C[C@H](O)/C=C/n1c(C(C)C)cc(-c2ccncc2)c1-c1ccc(F)cc1 | 5 nM | 0.9 |
| COC(=O)C[C@H](O)C[C@H](O)/C=C/n1c(C(C)C)cc(-c2ccc(F)cc2)c1-c1cccc(Cl)c1 | 71 nM |  |
| COC(=O)C[C@H](O)C[C@H](O)/C=C/n1c(-c2ccc(F)cc2)c(-c2ccc(F)cc2)c(Br)c1C(C)C | 0.3 nM |  |
| CC[C@H](C)C(=O)O[C@H]1C[C@@H](C)C=C2C=C[C@H](C)[C@H](CC[C@@H]3C[C@@H](O)CC(=O)O3)[C@H]21 [LOVASTATIN] | 3 nM |  |
| CC[C@H](C)C(=O)O[C@H]1C[C@H](O)C=C2C=C[C@H](C)[C@H](CC[C@@H](O)C[C@@H](O)CC(=O)O)[C@H]21 [PRAVASTATIN SODIUM] | 5 nM |  |
